Format in all cases: functional
The subject of one assay is IGROV-1. The experiment in a line: Growth inhibition of human IGROV1 cells at 10 uM after 48 hrs by coulter counter method. The settings on record: IGROV-1, 48 h, read-out: GI. The gist of the method:
(§1)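 Single high-dose NCI 60-cell-line panel screen across nine tumor subpanels. Test solutions (0.2 mL) were added in duplicate to wells holding 1.8 mL of culture at 6 × 10⁴ cells/mL. Controls got PBS and DMSO at identical dilutions. Incubation was 48 h at 37 °C in humidified 5% CO₂. Cells were diluted 10-fold in saline, Coulter-counted and dilution-corrected. Results were expressed as percent growth inhibition versus control.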

The next assay deals with K562. Put plainly: Growth inhibition of human K562 cells at 10 uM after 48 hrs by coulter counter method. The note with it: K562, 48 h, read-out: GI. Put shortly:
as §1

The test system of another assay is MOLT-4. Put plainly: Growth inhibition of human MOLT4 cells at 10 uM after 48 hrs by coulter counter method. The settings on record: MOLT-4, 48 h, read-out: GI. The gist of the method:
as §1

A further assay relates to UO-31. The experiment in a line: Growth inhibition of human UO31 cells at 10 uM after 48 hrs by coulter counter method. The settings on record: UO-31, 48 h, read-out: GI. The gist of the method: as §1
The test system of another assay is T47D. Put plainly: Growth inhibition of human T47D cells at 10 uM after 48 hrs by coulter counter method. The settings on record: read-out: GI. The gist of the method:
as §1

Consider `O=c1nc(Nc2nc3ccccc3c(=O)n2-c2ccccc2)cc(O)[nH]1`, for which the inhibition of growth at 10 µM with IGROV-1 amounted to 72.3%.

As to `CN(C)c1ccc(-c2nnc(Nc3nc4ccccc4c(=O)n3-c3ccccc3)s2)cc1`, the inhibition of growth at 10 µM in the assay on K562 is 52%; with MOLT-4 it was 34.6%.

Take `COc1ccc(C2NC(=O)Nc3ccc(S(=O)(=O)Nc4ccccn4)cc32)cc1` (centres undefined): the inhibition of growth at 10 µM with UO-31 was 40.5%; in the assay on T47D, 43.9%.

With `O=C1Nc2ccc(CNc3ccccn3)cc2C(c2ccc(Cl)cc2)N1` (centres undefined), the inhibition of growth at 10 µM in the assay on UO-31 turned out to be 40.5%; in the assay with T47D, 43.9%.

As to `O=c1nc(Nc2nc3ccccc3c(=O)n2-c2ccc(Cl)cc2)cc(O)[nH]1`, the inhibition of growth at 10 µM turned out to be 52% with K562 and 34.6% in the assay on MOLT-4.

Values taken from ChEMBL document CHEMBL1629431, “Synthesis and antitumor activity of some 2, 3-disubstituted quinazolin-4(3H)-ones and 4, 6- disubstituted- 1, 2, 3, 4-tetrahydroquinazolin-2H-ones” (2010).
